ChEMBL document CHEMBL1177859, “Synthesis and antipsychotic and anticonvulsant activity of some new substituted oxa/thiadiazolylazetidinonyl/thiazolidinonylcarbazoles” (Eur J Med Chem, 2010)

What was measured:
[1] = tested on: Rattus norvegicus; assay: Toxicity in rat assessed as time spent on rotarod at 40 mg/kg, ip by rotarod test; format: organism-based; parameters: dose 40 mg/kg, route intraperitoneal; details: in vivo
How it was run: (§1)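 Rats dosed i.p.: test agents at 40 mg/kg, with a propylene glycol group at 0.5 mL. Rotarod performance test, recorded as mean time in seconds on the rod.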

[2] = tested on: Rattus norvegicus; assay: Anticonvulsant activity in rat assessed as protection against maximal electric shock-induced seizures at 40 mg/kg, ip; format: functional; details: route intraperitoneal
How it was run: (§2)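 Rats dosed i.p.: test agents at 40 mg/kg, with a propylene glycol group at 0.5 mL. Maximal electroshock (MES) seizure test, scored as % seizure protection.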

[3] = Toxicity in ip dosed rat; format: organism-based; details: in vivo
[4] = tested on: Rattus norvegicus; assay: Anticonvulsant activity in rat assessed as protection against maximal electric shock-induced seizures at 0.5 mL, ip; format: functional; how it was run: as §2
[5] = tested on: Rattus norvegicus; assay: Toxicity in rat assessed as time spent on rotarod at 0.5 mL, ip by rotarod test; format: organism-based; details: in vivo; how it was run: as §1

Row | Structure (SMILES) | Time [1] [s] | Activity [2] [%] | LD50 [3] [mg/kg] | Activity [4] [%] | Time [5] [s]
1 | O=C1C(Cl)C(c2ccc(O)cc2O)N1c1nnc(Cn2c3ccccc3c3ccccc32)o1 (stereo not drawn) | 106.4 | 50 | > 1000 | – | –
2 | CN(C)c1ccc(C2C(Cl)C(=O)N2c2nnc(Cn3c4ccccc4c4ccccc43)s2)cc1 (stereo not drawn) | 106 | 50 | > 1000 | – | –
3 | Brc1ccccc1/C=N/c1nnc(Cn2c3ccccc3c3ccccc32)o1 | 110.8 | 30 | > 1000 | – | –
4 | Oc1ccc(/C=N/c2nnc(Cn3c4ccccc4c4ccccc43)s2)cc1 | 108.8 | 40 | > 1000 | – | –
5 | Oc1ccc(/C=N/c2nnc(Cn3c4ccccc4c4ccccc43)s2)c(O)c1 | 108.6 | 50 | > 1000 | – | –
6 | O=C1C(Cl)C(c2ccccc2Br)N1c1nnc(Cn2c3ccccc3c3ccccc32)s1 (stereo not drawn) | 98 | 80 | > 1000 | – | –
7 | O=C1CSC(c2ccc(O)cc2O)N1c1nnc(Cn2c3ccccc3c3ccccc32)s1 (stereo not drawn) | 102.2 | 70 | > 1000 | – | –
8 | O=C1CSC(c2ccc(O)cc2)N1c1nnc(Cn2c3ccccc3c3ccccc32)o1 (stereo not drawn) | 104.6 | 60 | > 1000 | – | –
9 | O=C1CSC(c2ccc(O)cc2O)N1c1nnc(Cn2c3ccccc3c3ccccc32)o1 (stereo not drawn) | 104.4 | 60 | > 1000 | – | –
10 | COc1cc(C2SCC(=O)N2c2nnc(Cn3c4ccccc4c4ccccc43)s2)ccc1O (stereo not drawn) | 98.8 | 70 | > 1000 | – | –
11 | CN(C)c1ccc(C2SCC(=O)N2c2nnc(Cn3c4ccccc4c4ccccc43)s2)cc1 (stereo not drawn) | 104 | 60 | > 1000 | – | –
12 | O=C1CSC(c2ccccc2Br)N1c1nnc(Cn2c3ccccc3c3ccccc32)s1 (stereo not drawn) | 96 | 90 | > 1600 | – | –
13 | Oc1ccc(/C=N/c2nnc(Cn3c4ccccc4c4ccccc43)o2)cc1 | 116.4 | 20 | > 1000 | – | –
14 | O=C1C(Cl)C(c2ccc(O)cc2)N1c1nnc(Cn2c3ccccc3c3ccccc32)s1 (stereo not drawn) | 102 | 60 | > 1000 | – | –
15 | O=C1C(Cl)C(c2ccc(O)cc2O)N1c1nnc(Cn2c3ccccc3c3ccccc32)s1 (stereo not drawn) | 102.2 | 50 | > 1000 | – | –
16 | COc1cc(/C=N/c2nnc(Cn3c4ccccc4c4ccccc43)s2)ccc1O | 106.8 | 50 | > 1000 | – | –

Row | Structure (SMILES) | Time [1] [s] | Activity [2] [%] | LD50 [3] [mg/kg] | Activity [4] [%] | Time [5] [s]
17 | CN(C)c1ccc(/C=N/c2nnc(Cn3c4ccccc4c4ccccc43)s2)cc1 | 110.2 | 40 | > 1000 | – | –
18 | COc1cc(C2C(Cl)C(=O)N2c2nnc(Cn3c4ccccc4c4ccccc43)o2)ccc1O (stereo not drawn) | 102.4 | 50 | > 1000 | – | –
19 | COc1cc(C2SCC(=O)N2c2nnc(Cn3c4ccccc4c4ccccc43)o2)ccc1O (stereo not drawn) | 102.8 | 70 | > 1000 | – | –
20 | Oc1ccc(/C=N/c2nnc(Cn3c4ccccc4c4ccccc43)o2)c(O)c1 | 114.8 | 30 | > 1000 | – | –
21 | COc1cc(/C=N/c2nnc(Cn3c4ccccc4c4ccccc43)o2)ccc1O | 112.2 | 30 | > 1000 | – | –
22 | CN(C)c1ccc(/C=N/c2nnc(Cn3c4ccccc4c4ccccc43)o2)cc1 | 114 | 20 | > 1000 | – | –
23 | CN(C)c1ccc(C2C(Cl)C(=O)N2c2nnc(Cn3c4ccccc4c4ccccc43)o2)cc1 (stereo not drawn) | 100.2 | 40 | > 1000 | – | –
24 | O=C1C(Cl)C(c2ccccc2Br)N1c1nnc(Cn2c3ccccc3c3ccccc32)o1 (stereo not drawn) | 98.8 | 60 | > 1000 | – | –
25 | CN(C)c1ccc(C2SCC(=O)N2c2nnc(Cn3c4ccccc4c4ccccc43)o2)cc1 (stereo not drawn) | 104.2 | 60 | > 1000 | – | –
26 | O=C1CSC(c2ccccc2Br)N1c1nnc(Cn2c3ccccc3c3ccccc32)o1 (stereo not drawn) | 96.6 | 70 | > 1000 | – | –
27 | O=C1CSC(c2ccc(O)cc2)N1c1nnc(Cn2c3ccccc3c3ccccc32)s1 (stereo not drawn) | 100.6 | 60 | > 1000 | – | –
28 | Brc1ccccc1/C=N/c1nnc(Cn2c3ccccc3c3ccccc32)s1 | 106.8 | 60 | > 1000 | – | –
29 | O=C1C(Cl)C(c2ccc(O)cc2)N1c1nnc(Cn2c3ccccc3c3ccccc32)o1 (stereo not drawn) | 104.6 | 40 | > 1000 | – | –
30 | COc1cc(C2C(Cl)C(=O)N2c2nnc(Cn3c4ccccc4c4ccccc43)s2)ccc1O (stereo not drawn) | 102.4 | 70 | > 1000 | – | –
31 | O=C(CCCN1CCC(O)(c2ccc(Cl)cc2)CC1)c1ccc(F)cc1 [HALOPERIDOL] | – | – | – | 0 | –
32 | CC(O)CO (stereo not drawn) [PROPYLENE GLYCOL] | – | – | – | 0 | 120
